Assay [1] has as its target Beta-2 adrenergic receptor (Cavia porcellus) (UniProt Q8K4Z4). As to the kind of experiment: Specific antagonistic activity difference against beta-2 adrenergic receptor of isolated guinea pig tracheal strips. The class given is functional.
In assay [2] the target is Beta-1 adrenergic receptor (Cavia porcellus) (UniProt B0FL73). As to the kind of experiment: Specific antagonistic activity difference against beta-1 adrenergic receptor of isolated guinea pig atria. In kind it is functional.
Assay [3] has as its target Beta-2 adrenergic receptor (Cavia porcellus, UniProt Q8K4Z4). The assay is described as follows: Antagonistic activity against beta-2 adrenergic receptor on isolated guinea pig tracheal strips. The class given is functional, tissue-based, Trachea. The note with it: read-out: pA2 (converted). The method in brief: (§1)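 Tracheal strips from male adult guinea pigs (300–350 g) in Krebs–Henseleit with ascorbic acid (0.1 mg/mL) and phentolamine (0.1 μg/mL), 37 °C, 95% O2–5% CO2. Strips were under 0.5 g tension, stabilized 30 min, and given steady tone with carbachol 5 × 10^-7 M. Isotonic recording. Agonist dose–response curves to noradrenaline and isoprenaline were run before and after 20 min antagonist contact.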

In assay [4] the target is Beta-1 adrenergic receptor (Cavia porcellus) (UniProt B0FL73). The assay is described as follows: (§2) Antagonistic activity against beta-1 adrenergic receptor of isolated guinea pig atria. The class given is functional. The method in brief: (§3)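 Antagonism was assessed from dose–response curves to noradrenaline and isoprenaline obtained before and after a 20 min contact period with the test antagonist. Each agonist was allowed to act until maximal response.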

For assay [5], the target named is Beta-1 adrenergic receptor (Cavia porcellus, UniProt B0FL73). The assay is described as §2. The following applies: read-out: pA2 (converted). In kind it is functional. The method in brief: as §3
Assay [6] has as its target Beta-2 adrenergic receptor (Cavia porcellus) (UniProt Q8K4Z4). The assay is described as follows: Antagonistic activity against beta-2 adrenergic receptor of isolated guinea pig tracheal strips. The class given is functional, tissue-based. The following applies: Trachea. The method in brief:
as §1

For assay [7], the target named is Beta-1 adrenergic receptor (Cavia porcellus) (UniProt B0FL73). As to the kind of experiment: […] activity against beta-1 adrenergic receptor on isolated guinea pig atria. The class given is functional. The method in brief:
as §3

The target is the same in assay [8]. The assay is described as follows: Stimulating activity against beta-1. The method in brief: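 Agonist given until maximal response was reached, building dose–response curves. Affinity expressed as pD2, calculated by the Ariëns–Van Rossum method.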
For assay [9] the target is unchanged.

The source of these data is ChEMBL document CHEMBL1122883, “An interdisciplinary approach to the design of new structures active at the beta-adrenergic receptor. Aliphatic oxime ether derivatives” (J Med Chem, 1985).

Sequence of Beta-1 adrenergic receptor (B0FL73 whole entry): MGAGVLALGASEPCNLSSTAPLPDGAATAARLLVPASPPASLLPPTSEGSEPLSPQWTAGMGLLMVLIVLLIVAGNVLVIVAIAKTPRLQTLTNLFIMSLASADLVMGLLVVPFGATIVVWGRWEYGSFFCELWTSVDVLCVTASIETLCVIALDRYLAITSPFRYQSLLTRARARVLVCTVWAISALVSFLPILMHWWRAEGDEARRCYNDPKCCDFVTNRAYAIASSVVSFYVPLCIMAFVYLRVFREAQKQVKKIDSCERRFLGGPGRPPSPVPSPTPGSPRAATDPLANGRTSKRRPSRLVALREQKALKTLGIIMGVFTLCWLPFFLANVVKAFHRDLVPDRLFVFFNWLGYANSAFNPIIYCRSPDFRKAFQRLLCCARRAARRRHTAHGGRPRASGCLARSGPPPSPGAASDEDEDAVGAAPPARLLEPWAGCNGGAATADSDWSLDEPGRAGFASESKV
Sequence of Beta-1 adrenergic receptor (Cavia porcellus) (B0FL73 1-467): as the sequence (B0FL73 whole entry) above
Sequence of Beta-2 adrenergic receptor (Cavia porcellus) (Q8K4Z4 whole entry, looked up): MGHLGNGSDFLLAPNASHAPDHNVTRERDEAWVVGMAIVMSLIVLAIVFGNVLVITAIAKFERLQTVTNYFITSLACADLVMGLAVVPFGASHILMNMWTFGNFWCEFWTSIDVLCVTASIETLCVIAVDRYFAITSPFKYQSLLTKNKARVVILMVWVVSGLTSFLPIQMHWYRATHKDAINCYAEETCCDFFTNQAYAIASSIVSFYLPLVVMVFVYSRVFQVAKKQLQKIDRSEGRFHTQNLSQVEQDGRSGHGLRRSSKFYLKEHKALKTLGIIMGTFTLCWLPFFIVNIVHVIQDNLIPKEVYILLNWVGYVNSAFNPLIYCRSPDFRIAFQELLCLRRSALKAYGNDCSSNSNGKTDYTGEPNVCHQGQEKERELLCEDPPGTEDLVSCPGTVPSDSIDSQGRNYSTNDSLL
Sequence of Beta-2 adrenergic receptor (Q8K4Z4 whole entry): as the sequence (Q8K4Z4 whole entry, looked up) above

Take `CC(C)(C)NCC(O)CON=C1CCCC1` (centres undefined): the pA2 - pA10 came to 0.88 in assay [1] and 0.69 in [2]. Also, the figures for the Kb in assay [3] and in assay [5] were 174 nM and 53700 nM, respectively. The figures for the pA10 in assay [4] and in [6] were 3.58 and 5.88, respectively.

For the compound `CCC(CC)=NOCC(O)CNC(C)(C)C` (centres undefined), the pA2 - pA10 in assay [1] turned out to be 0.84; in assay [2], 0.71. Also, the Kb in assay [3] was 10.5 nM; in assay [5], 1260 nM. The pA10 is 5.19 in assay [4] and 7.14 in assay [6].

As to `COc1ccc(OC)c(C(O)C(C)NC(C)(C)C)c1` (centres undefined) [BUTOXAMINE], the pA2 - pA10 in [1] is 0.93; in assay [2], 0.37. The Kb in assay [3] is 129 nM; in assay [5], 44700 nM. The pA10 came to 3.98 in assay [4] and 5.96 in assay [6].

In the case of `CC(C)NCC(O)CON=C1CCCC1` (centres undefined), the figures for the pA2 - pA10 in assay [1] and in assay [2] were 0.71 and 0.8, respectively. Also, the Kb in [3] was 155 nM; in assay [5], 24500 nM. The pA10 in assay [4] stood at 3.81; in assay [6], 6.09.

As for `OCc1ccc(O)c(O)c1`, in assay [7], the pD2 is 8.44.

Turning to `CCCC(CCC)=NOCC(O)CNC(C)C` (centres undefined), the results for the pA2 - pA10 in [1] and in assay [2] were 0.714 and 0.55, respectively. The Kb in [3] is 6.31 nM; in assay [5], 20900 nM. Further, the pA10 in assay [4] came to 4.13; in assay [6] it was 7.49.

For the compound `CC(C)C(=NOCC(O)CNC(C)(C)C)C(C)C` (centres undefined), the pA2 - pA10 in assay [1] stood at 0.82; in assay [2], 0.9. Moreover, the Kb was 22.9 nM in [3] and 14500 nM in assay [5]. Further, the pA10 in assay [4] came out at 3.94; in assay [6], 6.82. For the same compound, in assay [8], the pD2 was 6.12.

With `CC(C)(C)NCC(O)CON=C1CCCCC1` (centres undefined), the pA2 - pA10 was found to be 0.6 in [1] and 0.78 in assay [2]. Besides, the Kb is 38.9 nM in [3] and 8320 nM in [5]. Besides, the pA10 in assay [4] was found to be 4.3; in [6], 6.81.

As for `CCCC(CCC)=NOCC(O)CNC(C)(C)C` (centres undefined), the pA2 - pA10 came to 0.69 in assay [1] and 0.85 in assay [2]. Also, the Kb in assay [3] was 2.4 nM; in [5], 4680 nM. In addition, the pA10 in [4] came out at 4.48; in assay [6] it was 7.93.

Turning to `CC(C)NCC(O)CON=C(C(C)C)C(C)C` (centres undefined), the pA2 - pA10 is 0.9 in assay [1] and 0.89 in assay [2]. The Kb in assay [3] was 3.02 nM; in [5], 17000 nM. Further, the pA10 in assay [4] was determined as 3.88; in assay [6], 7.62. This compound showed a pD2 in assay [9] of 6.08.

On to `CCC(CC)=NOCC(O)CNC(C)C` (centres undefined), for which the pA2 - pA10 in assay [1] is 0.81; in assay [2], 0.78. Also, the Kb in [3] was 4.17 nM; in assay [5], 955 nM. The pA10 is 5.24 in assay [4] and 7.57 in assay [6].

Take `CC(C)NCC(O)CON=C1CCCCC1` (centres undefined): the values for the pA2 - pA10 in [1] and in assay [2] were 0.5 and 0.82, respectively. The results for the Kb in [3] and in [5] were 72.4 nM and 20000 nM, respectively. Also, the pA10 was found to be 3.88 in [4] and 6.64 in [6].
